{
  "source": "paper PMC11348603",
  "about": "(BMC Pharmacology & Toxicology, 2024)",
  "key": {"[1]": {"type": "in vivo, healthy Chinese adult volunteers", "settings": "for subjects whose concentration-time curves displayed multiple peaks: fasting state", "outline": "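Two open-label BE studies in healthy Chinese adults, each giving one reference tablet dose (20 mg or 80 mg) with 240 mL water. Subjects either fasted ≥10 h pre-dose or ate a high-fat, high-calorie meal (800–1000 kcal) within 30 min of dosing. Blood was drawn from 30 min pre-dose to 48 h post-dose. Plasma was separated at 3000 rpm, stored at −70 °C, and assayed by LC-MS/MS. Cmax, tmax and AUCs came from non-compartmental analysis.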"}, "[2]": {"assay": "Population pharmacokinetic analysis", "type": "in vivo, healthy Chinese adult volunteers", "outline": "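Pooled plasma data from 128 subjects were fitted by SAEM with a two-compartment model: first-order elimination, two deposit absorption compartments, lag times. Parameters were log-normal with exponential IIV, and proportional, additive and combined residual errors were tested. Stepwise covariate search used p<0.05 forward and p<0.01 backward. Sex, age, WT and BMI were tested on CL/F and volume. Food (0 fasted, 1 fed) was tested on absorption parameters. Evaluation used AIC, OFV, GOF, VPC (1000 simulations) and NPDE.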"}, "[3]": {"parameters": "species or system healthy Caucasian subjects", "settings": "Caucasian", "outline": "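Monte Carlo simulation from the final Chinese-population model, with CL/F raised and relative bioavailability lowered per earlier published race covariate estimates. The 24 simulated Caucasian subjects had demographics matching a reported food-effect study.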"}, "[4]": {"assay": "Reported food effect study in Caucasian population", "type": "in vivo, healthy Caucasian subjects", "settings": "average of the 40 mg and 120 mg group, observed data of ref 22"}, "[5]": {"settings": "fractional difference of race, relative to Chinese model; cited from earlier work"}, "[6]": {"settings": "humans, cited from earlier work"}, "[7]": {"settings": "cited from earlier work"}, "[8]": {"settings": "cited from earlier work", "remark": "listed apart in the source"}, "[9]": {"settings": "cited from earlier work", "remark": "listed apart in the source"}, "[10]": {"settings": "fasted, average of the 40 mg and 120 mg group"}},
  "note": "Read-outs that look alike come from different tables or passages of the source.",
  "data": [
    {"smiles": "Cc1nc(-c2ccc(OCC(C)C)c(C#N)c2)sc1C(=O)O", "note": "[febuxostat, 2-[3-cyano-4-(2-methylpropoxy)phenyl]-4-methylthiazole-5-carboxylic acid]", "values": [
      {"measurement": "Cmax (mean ± SD)", "setting": "[1]; 20 mg single oral dose, fasting (n=36), plasma", "value": "1091 ± 301.0", "unit": "ng/mL"},
      {"measurement": "subjects whose concentration-time curves displayed multiple peaks", "setting": "[1]; 20 mg, may be overestimated", "value": "approximately 75.0%"},
      {"measurement": "Tmax (median, range)", "setting": "[1]; 80 mg single oral dose, fed (n=30), plasma", "value": "1.75 (0.75, 4.00) h"},
      {"measurement": "subjects whose concentration-time curves displayed multiple peaks", "setting": "[1]; 80 mg, may be overestimated", "value": "~80.6", "unit": "%"},
      {"measurement": "curves showing multiple peaks", "setting": "[1]; fed study, may be overestimated", "value": "about 40%"},
      {"measurement": "Tmax", "setting": "[1]; human, plasma, po, 20 mg", "value": 1.25, "unit": "h"},
      {"measurement": "estimated CL/F for healthy Chinese subjects", "setting": "[2]; PopPK final model", "value": 6.14, "unit": "L/h"},
      {"measurement": "CL/F, final model estimate (RSE%)", "setting": "[2]; apparent clearance", "value": "6.14 (2.26) L∙h^−1"},
      {"measurement": "Vc/F, final model estimate (RSE%)", "setting": "[2]; apparent distribution volume of central compartment", "value": "10.38 (2.07) L"},
      {"measurement": "Vp/F, final model estimate (RSE%)", "setting": "[2]; apparent distribution volume of peripheral compartment", "value": "10.22 (3.21) L"},
      {"measurement": "WT_Vc/F, final model estimate (RSE%)", "setting": "[2]; covariate coefficient of body weight on Vc/F", "value": "0.58 (27.9)"},
      {"measurement": "WT_Vp/F, final model estimate (RSE%)", "setting": "[2]; covariate coefficient of body weight on Vp/F", "value": "1.15 (22.5)"},
      {"measurement": "Food_Tlag1, final model estimate (RSE%)", "setting": "[2]; covariate coefficient of fed state on Tlag1", "value": "0.73 (18.2)"},
      {"measurement": "Food_ka1, final model estimate (RSE%)", "setting": "[2]; covariate coefficient of fed state on ka1", "value": "−2.04 (8)"},
      {"measurement": "Food_ka2, final model estimate (RSE%)", "setting": "[2]; covariate coefficient of fed state on ka2", "value": "−1.08 (19.9)"},
      {"measurement": "reduction of ka1 by food", "setting": "[2]; fed vs fasted, final model", "value": 87, "unit": "%"},
      {"measurement": "reduction of ka2 by food", "setting": "[2]; fed vs fasted, final model", "value": 66, "unit": "%"},
      {"measurement": "ka1, final model estimate (RSE%)", "setting": "[2]; first-order absorption rate constant of first depot, fasted state", "value": "4.02 (11.4) h^−1"},
      {"measurement": "ka2, final model estimate (RSE%)", "setting": "[2]; first-order absorption rate constant of second depot, fasted state", "value": "4.34 (15.6) h^−1"},
      {"measurement": "F1, final model estimate (RSE%)", "setting": "[2]; fraction of absorbed febuxostat from first depot", "value": "0.51 (3.7)"},
      {"measurement": "Q/F, final model estimate (RSE%)", "setting": "[2]; in vivo", "value": "1.93 (4.25) L∙h^−1"},
      {"measurement": "Tlag1, final model estimate (RSE%)", "setting": "[2]; lag time of first depot, fasted state", "value": "0.22 (8.93) h"},
      {"measurement": "Tlag2, final model estimate (RSE%)", "setting": "[2]; lag time of second depot", "value": "0.92 (7.63) h"},
      {"measurement": "predicted fed/fasted ratio of AUC", "setting": "[3]; simulated", "value": 1.02},
      {"measurement": "predicted fed/fasted ratio of Cmax", "setting": "[3]; simulated", "value": 0.68},
      {"measurement": "predicted fed/fasted ratio of Tmax", "setting": "[3]; simulated", "value": 1.53},
      {"measurement": "ratio of mean predicted and observed AUC", "setting": "[3]; [10]", "value": 0.92},
      {"measurement": "ratio of mean predicted and observed Cmax", "setting": "[3]; [10]", "value": 0.81},
      {"measurement": "ratio of mean predicted and observed Tmax", "setting": "[3]; [10]", "value": 1.41},
      {"measurement": "ratio (predicted/observed) of AUC", "setting": "[3]; fed state", "value": 1.13},
      {"measurement": "ratio (predicted/observed) of Cmax", "setting": "[3]; fed state", "value": 0.92},
      {"measurement": "ratio (predicted/observed) of Tmax", "setting": "[3]; fed state", "value": 1.13},
      {"measurement": "fed/fasted ratio of observed mean AUC", "setting": "[4]", "value": 0.83},
      {"measurement": "fed/fasted ratio of observed mean Cmax", "setting": "[4]", "value": 0.60},
      {"measurement": "fed/fasted ratio of observed mean Tmax", "setting": "[4]", "value": 1.87},
      {"measurement": "decrease of bioavailability applied for Caucasian subjects", "setting": "[5]", "value": 46, "unit": "%"},
      {"measurement": "extent of metabolism by glucuronidation", "setting": "[6]", "value": "up to 40%"},
      {"measurement": "time to reach maximum plasma concentrations (Cmax)", "setting": "[6]; oral administration, fasting condition", "value": "0.5 ~ 1.5 h"},
      {"measurement": "CL/F reported by Rekić et al.", "setting": "[7]", "value": 14.58, "unit": "L/h"},
      {"measurement": "CL/F estimate for healthy Australian subjects", "setting": "[8]", "value": 6.91, "unit": "L/h"},
      {"measurement": "solubility in methanol", "setting": "[9]; methanol", "value": "slightly soluble"},
      {"measurement": "solubility in water", "setting": "[9]; water", "value": "practically insoluble"}
    ]}
  ]
}
